{"source": "ChEMBL document CHEMBL1156524", "about": "“Profiling the enzymatic properties and inhibition of human complement factor B” (J Biol Chem, 2007)", "key": {"[1]": {"organism": "Homo sapiens", "experiment": "Inhibition of human C3bBb convertase assessed as C3 cleavage after 30 mins by 12% gel analysis", "how_it_was_run": "(§1)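 Native convertase assembled in situ: C3 10 µg, factor B 0.5 µg and factor D 0.05 µg, 30 min at 37 °C in PBS pH 7.4 with 1 mM MgCl2 and 154 mM NaCl. Inhibitor at 0.25, 0.5 and 1.0 mM; leupeptin and PMSF at 1.0 mM as controls. C3 to C3a cleavage read on 7% or 12% gels.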"}, "[2]": {"target": "T1, Complement factor B (Homo sapiens, UniProt P00751)", "T1 sequence (P00751 whole entry)": "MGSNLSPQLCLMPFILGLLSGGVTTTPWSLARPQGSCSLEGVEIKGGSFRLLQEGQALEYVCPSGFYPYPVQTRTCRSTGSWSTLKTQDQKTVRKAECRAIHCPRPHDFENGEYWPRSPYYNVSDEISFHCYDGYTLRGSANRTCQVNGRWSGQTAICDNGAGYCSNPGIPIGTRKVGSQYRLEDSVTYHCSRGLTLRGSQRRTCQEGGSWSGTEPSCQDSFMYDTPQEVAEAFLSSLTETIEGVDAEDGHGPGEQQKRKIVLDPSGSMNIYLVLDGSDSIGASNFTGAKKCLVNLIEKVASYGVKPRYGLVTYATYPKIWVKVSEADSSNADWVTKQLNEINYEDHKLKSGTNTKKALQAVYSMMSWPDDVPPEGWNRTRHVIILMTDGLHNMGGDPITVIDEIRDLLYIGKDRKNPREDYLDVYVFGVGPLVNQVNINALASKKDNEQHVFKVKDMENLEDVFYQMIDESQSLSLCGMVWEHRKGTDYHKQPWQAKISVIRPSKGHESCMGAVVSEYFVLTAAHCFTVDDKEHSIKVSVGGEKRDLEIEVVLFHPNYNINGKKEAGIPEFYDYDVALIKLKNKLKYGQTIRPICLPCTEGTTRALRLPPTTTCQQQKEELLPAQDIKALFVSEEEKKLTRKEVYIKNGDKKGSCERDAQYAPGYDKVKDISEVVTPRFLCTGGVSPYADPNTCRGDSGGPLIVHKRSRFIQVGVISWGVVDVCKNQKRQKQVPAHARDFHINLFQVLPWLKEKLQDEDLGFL", "experiment": "Inhibition of human C3 convertase assessed as C3a formation after 30 mins by 7% gel analysis", "how_it_was_run": "(§2)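 Convertase (CVF.Bb) preformed from cobra venom factor 12 µg, factor B 8 µg and factor D 0.2 µg in PBS pH 7.4 with 1 mM MgCl2, 1 h at 37 °C, then diluted with PBS containing 20 mM EDTA. C3 10 µg plus convertase incubated 30 min at 37 °C in PBS pH 7.4 with buffer or inhibitor at 0.01–0.5 mM. C3a formation read on gels loaded with 2.5 µg C3/well (7%) or 5.0 µg (12%).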"}, "[3]": {"organism": "Homo sapiens", "experiment": "Inhibition of human C3bBb convertase assessed as C3 cleavage after 30 mins by 7% gel analysis", "how_it_was_run": "as §1"}, "[4]": {"target": "T1, Complement factor B", "experiment": "Inhibition of human complement factor B", "how_it_was_run": "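Chromogenic assay: 50 nM factor B, 0.5 mM Ac-SHLGLAR-pNA, 100 mM glycine-HCl pH 9.5, 37 °C. Eleven inhibitor concentrations from 1 µM to 1 mM. pNA release monitored at 405 nm; buffer alone as positive control.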"}, "[5]": {"target": "T1, Complement factor B", "experiment": "Inhibition of human complement factor B assessed as cleavage of C3 convertase to C3b at pH 10.2", "how_it_was_run": "(§3)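 Purified factor B 4 µg with C3 10 µg, 3 h at 37 °C in 100 mM glycine-HCl pH 10.2 with 154 mM NaCl. Buffer or inhibitor at 0.01, 0.1, 0.25 or 0.5 mM. C3 cleavage products resolved on 7% and 12% gels.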"}, "[6]": {"target": "T1, Complement factor B", "experiment": "Inhibition of human C3 convertase assessed as C3a formation after 30 mins by 12% gel analysis", "how_it_was_run": "as §2"}, "[7]": {"experiment": "Inhibition of trypsin mediated cleavage of AcSHLGLAR-pNA", "how_it_was_run": "(§4)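 Ac-SHLGLAR-pNA at 0.5 mM final in 10 mM Hepes, 10 mM Tris, 150 mM NaCl, 0.1% PEG, pH 7.4; 150 µL wells; read at 405 nm, 37 °C. Trypsin at 133 nM final, inhibitor at eleven 2-fold dilutions from 26.6 µM, in triplicate. Thrombin at 0.5 U per well, inhibitor at eleven 2-fold dilutions from 666 µM, in duplicate.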"}, "[8]": {"experiment": "Inhibition of thrombin mediated cleavage of AcSHLGLAR-pNA", "how_it_was_run": "as §4"}, "[9]": {"target": "T1, Complement factor B", "experiment": "Inhibition of human complement factor B assessed as […] at pH 10.2", "how_it_was_run": "as §3"}, "[10]": {"target": "T1, Complement factor B", "experiment": "Inhibition of human complement factor B at 100 uM", "how_it_was_run": "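Competition format: 50 nM factor B with 100 µM inhibitor and Ac-SHLGLAR-pNA at 0.5, 2.5, 5 or 10 mM, in 100 mM glycine-HCl pH 9.5 at 37 °C. Absorbance increase followed at 405 nm.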"}, "[11]": {"organism": "Homo sapiens", "experiment": "Inhibition of human C3bBb convertase assessed as C3 cleavage at 1 mM after 30 mins by 12% gel analysis", "how_it_was_run": "(§5)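 Native C3 convertase formed in situ: C3 (10 µg), human factor B (0.5 µg) and factor D (0.05 µg) incubated 30 min at 37 °C in 32 µL PBS pH 7.4 with 1 mM MgCl2 and 154 mM NaCl, plus buffer or inhibitor (0.25–1.0 mM). Cleavage of C3 to C3a read by SDS-PAGE, 2.5 µg C3/well on 7% gel and 5 µg C3/well on 12% gel.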"}, "[12]": {"organism": "Homo sapiens", "experiment": "Inhibition of human C3bBb convertase assessed as C3 cleavage at 1 mM after 30 mins by 7% gel analysis", "how_it_was_run": "as §5"}}, "note": "pIC50: −log10 of the molar value. The source made the active and inactive calls. No cut-off for these calls is given here. Residues, ends and D or L forms follow the SMILES beside them."}
{"smiles": "CC(=O)N[C@@H](CO)C(=O)N[C@@H](Cc1cnc[nH]1)C(=O)N[C@@H](CC(C)C)C(=O)NCC(=O)N[C@@H](CC(C)C)C(=O)N[C@@H](C)C(=O)N[C@H](C=O)CCCNC(=N)N", "note": "(Ac-SHLGLAR-aldehyde)", "values": [{"measurement": "Activity", "setting": "[1]", "value": "Dose-dependent effect"}, {"measurement": "Activity", "setting": "[2]", "value": "Dose-dependent effect"}, {"measurement": "Activity", "setting": "[3]", "value": "Dose-dependent effect"}, {"measurement": "pIC50", "setting": "[4]", "value": 4.72}, {"measurement": "Activity", "setting": "[5]", "value": "Active"}, {"measurement": "Activity", "setting": "[6]", "value": "Dose-dependent effect"}, {"measurement": "pIC50", "setting": "[7]", "value": 3.15}, {"measurement": "pIC50", "setting": "[8]", "value": 4.62}, {"measurement": "Activity", "setting": "[9]", "value": "Dose-dependent effect"}, {"measurement": "Activity", "setting": "[10]", "value": "Dose-dependent effect"}]}
{"smiles": "O=S(=O)(F)Cc1ccccc1", "values": [{"measurement": "Activity", "setting": "[11]", "value": "inactive"}, {"measurement": "Activity", "setting": "[12]", "value": "inactive"}]}
{"smiles": "CC(=O)N[C@@H](CC(C)C)C(=O)N[C@@H](CC(C)C)C(=O)N[C@H](C=O)CCCNC(=N)N", "values": [{"measurement": "Activity", "setting": "[11]", "value": "inactive"}, {"measurement": "Activity", "setting": "[12]", "value": "inactive"}]}
